Measured values published in ChEMBL document CHEMBL3758100, “4H-Chromene-based anticancer agents towards multi-drug resistant HL60/MX2 human leukemia: SAR at the 4th and 6th positions” (Bioorg Med Chem, 2016).
pIC50: −log10 of the molar value.

Assays:
HL-60 = assay: Selectivity ratio of IC50 for human HL60/MX2 cells to IC50 for human HL60 cells; type: functional
How it was run: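 Ratio of IC50 in HL60/MX2 over HL60, both from the 48 h CellTiter-Blue growth-inhibition assay. IC50s are means of at least three biological repeats. Two-tailed Student t test between the two cell lines.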

[1] = Cytotoxicity against human HL60 cells assessed as cell growth inhibition after 48 hrs by cell titer blue cell viability assay; type: functional, cell-based; conditions: HL-60, 48 h
How it was run: (§1)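 HL60 or HL60/MX2 cells kept in RPMI 1640 with 10% FBS and 1% penicillin–streptomycin at 37 °C, 5% CO2. Seeded at 1 × 10^4 cells/well and exposed to serial dilutions (1% DMSO final; 1% DMSO medium as control) in triplicate for 48 h. Viability read by CellTiter-Blue. IC50 fitted with a dose–response model; at least three biological repeats on different days; mean ± SD.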

[2] = Cytotoxicity against human HL60/MX2 cells assessed as cell growth inhibition after 48 hrs by cell titer blue cell viability assay; type: functional, cell-based; conditions: HL60/MX2, 48 h; how it was run: as §1

SMILES | Ratio IC50 (HL-60) | pIC50 [1] | pIC50 [2]
C#CCOC(=O)CC1C(C(=O)OCC#C)=C(N)Oc2cc(C)c(-c3cccc(N)c3)c(C)c21 (configuration not stated) | 1.63 | 4.30 | 4.09
CCOC(=O)C1=C(N)Oc2ccc(-c3cc(OC)cc(OC)c3)cc2C1CC(=O)c1ccccc1 (configuration not stated) | 0.38 | 3.96 | 4.39
C#CCOC(=O)C1=C(N)Oc2ccc(-c3cc(OC)cc(OC)c3)cc2C1CC(=O)CCC (configuration not stated) | 0.78 | 5.16 | 5.27
C#CCOC(=O)C1=C(N)Oc2ccc(-c3cc(OC)cc(OC)c3)cc2C1CC(O)c1ccccc1 (configuration not stated) | 0.54 | 4.00 | 4.27
C#CCOC(=O)C1=C(N)Oc2ccc(-c3cc(OC)cc(OC)c3)cc2C1CC(=O)c1ccccc1 (configuration not stated) | 0.81 | 5.14 | 5.23
C#CCOC(=O)CC1C(C(=O)OCC#C)=C(N)Oc2ccc(-c3cc(OC)cc(OC)c3)cc21 (configuration not stated) | 0.74 | 5.94 | 6.07
C#CCOC(=O)C1=C(N)Oc2ccc(-c3cc(OC)cc(OC)c3)cc2C1CC(O)CCC (configuration not stated) | 0.77 | 4.33 | 4.45
CCCC(=O)CC1C(C(=O)OCC)=C(N)Oc2ccc(-c3cc(OC)cc(OC)c3)cc21 (configuration not stated) | 0.43 | 4.56 | 4.93
C#CCOC(=O)CC1C(C(=O)OCC#C)=C(N)Oc2ccc(-c3cccc(N)c3)cc21 (configuration not stated) |  | 5.76 | 6.27
CCOC(=O)CC1C(C(=O)OCC)=C(N)Oc2ccc(-c3cc(OC)cc(OC)c3)cc21 (configuration not stated) | 0.32 | 5.27 | 5.77
C#CCOC(=O)CC1C(C(=O)OCC#C)=C(N)Oc2cc3c(cc21)-c1cc(OC)cc(OC)c1CO3 (configuration not stated) | 0.18 | 4.38 | 5.13
